Screening results as filed in PubChem BioAssay.
This is a sample that favours compounds with a hit; in the whole collection about 2.6% have one here.
Scp-1 inhibitor: Scp-1 phosphatase inhibitors, primary screen, biochemical, colorimetric, uHTS; Recombinant Scp1, phosphopeptide, malachite green phosphate absorbance; inhibition, % at 20 µM; Carboxy-terminal domain RNA polymerase II polypeptide A small phosphatase 1 (Homo …; 340,000 tested, 0.88% active; AID 493091, 2011;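 active means inhibition above about 50% at 20 µM, limit read from the data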;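 further: plate controls were DMSO wells with enzyme for no effect and wells lacking enzyme for full effect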
Target sequence (Q9GZU7 76-261 limits assumed): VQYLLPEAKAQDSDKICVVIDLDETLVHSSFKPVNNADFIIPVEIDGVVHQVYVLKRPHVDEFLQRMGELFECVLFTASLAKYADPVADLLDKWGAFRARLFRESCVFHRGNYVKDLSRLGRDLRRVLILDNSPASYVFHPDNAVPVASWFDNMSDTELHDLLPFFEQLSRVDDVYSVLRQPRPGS
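Test system: SCP-1 phosphatase catalytic domain, residues 76-261; measured by: colorimetric phosphate reagent with accelerator and stabiliser, absorbance at 630 nm; timing: enzyme reaction 45 min at room temperature, colour 5 min, stabilisation 30 min; also added: Phosphorylated 17-residue peptide substrate; compound dosing: one concentration, 20 µM, with 1.0% DMSO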
rCAG RNA binder: binders of r(CAG) RNA repeats, primary screen, biochemical, fluorescence | 370,000 tested, 1.3% active | AID 651821, 2012 | r(CAG) RNA repeat, TO-PRO-1 dye displacement fluorescence | inhibition, % at 3 µM;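 active means inhibition above the plate cutoff, the mean of all test compounds on that plate plus 3 SD, cut at about 35% in these data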;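 further: 0% = DMSO alone and 100% = 100 µM mitoxantrone as full dye displacement; higher means more dye released from RNA so lower well fluorescence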
NadD block: inhibitors of S. aureus NadD, primary screen, biochemical, colorimetric, uHTS; Nicotinate-nucleotide adenylyltransferase NadD (Staphylococcus aureus N315); purified NadD enzyme, colorimetric absorbance read-out; inhibition, % at 20 µM; 360,000 tested, 0.78% active; AID 602399, 2012; in the data active means inhibition above about 26%
LMPTP inh: LMPTP phosphatase inhibitors, primary screen, biochemical, fluorescence intensity, uHTS. Low molecular weight phosphotyrosine protein phosphatase (Homo sapiens), P24666. recombinant LMPTP-A, OMFP fluorogenic substrate. inhibition, % at 20 µM. 360,000 tested, 0.22% active. AID 651560, 2012;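 active means compounds that cut the enzyme signal by at least half of the control window in the single-dose screen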;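 further: plate controls were DMSO wells with enzyme plus substrate for no effect and substrate without enzyme for full effect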
Target sequence (P24666 whole entry, looked up): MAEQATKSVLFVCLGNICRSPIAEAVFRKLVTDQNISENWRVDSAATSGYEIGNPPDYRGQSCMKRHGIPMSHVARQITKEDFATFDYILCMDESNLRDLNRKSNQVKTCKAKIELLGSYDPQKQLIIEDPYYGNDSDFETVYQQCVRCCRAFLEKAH
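Test system – LMPTP-A enzyme · Amount – LMPTP-A at 0.625 nM final in the reaction · Buffer or medium – Bis-Tris pH 6.0, DTT, detergent · Reagent – OMFP 400 µM · Doses – single 20 µM dose · Schedule – reaction 50 min, room temperature, dark · Detection – fluorescence intensity of OMFP turnover product · Evaluation – percent inhibition versus substrate-only and uninhibited controls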
STEP block: STEP phosphatase inhibitors, primary screen, biochemical, fluorescence intensity, uHTS | Tyrosine-protein phosphatase non-receptor type 5 (Homo sapiens), P54829 | recombinant STEP, OMFP fluorogenic substrate | inhibition, % at 20 µM | 360,000 tested, 0.25% active;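 active means inhibition at 20 µM, scaled per plate between control wells, above about 37%, limit read from the data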;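 further: 0% = DMSO with enzyme and substrate and 100% = substrate only without enzyme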
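Material: STEP (striatal-enriched tyrosine phosphatase) enzyme, cell-free | Medium: 50 mM Bis-Tris pH 6.0 with 2.5 mM DTT and 0.005% Tween 20 | Read-out: Percent inhibition scaled to no-enzyme and uninhibited-enzyme controls, plate-pattern corrected | Signal: Fluorescence read at 480 nm ex / 540 nm em | Times: 20 min reaction, room temperature, in the dark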
NadD conf: inhibitors of S. aureus NadD, confirmation, biochemical, colorimetric, single concentration | shares compounds with NadD block | purified S. aureus NadD, colorimetric enzyme assay | inhibition, % at 20 µM | 2,000 tested, 13% active | AID 624309, 2012; in the data active means inhibition mostly above about 42%, no sharp cut-off; inactive means mostly below about 42%
* hit, by the source's call; x = not tested or not shown.

SMILES | Scp-1 inhibitor | rCAG RNA binder | NadD block | LMPTP inh | STEP block | NadD conf
CC[C@@H]1C=C(C(=O)O)[C@H](c2cccc(C)c2)N1S(=O)(=O)c1ccc(C)cc1 | 4 | 7 | -2 | 0 | -3 | x
O=C(c1ccc(Cn2c(=S)[nH]c3ccc(N4CCOCC4)cc3c2=O)cc1)N1CCN(c2ccc(F)cc2)CC1 | -9 | 12 | 20 | 3 | 2 | x
O=C(N/N=C/c1ccccc1)c1[nH]c2ccc(Br)cc2c1-c1ccccc1 | 1 | 5 | 34* | 4 | -2 | 44
COc1cccc(C(=O)/C=C/Nc2ccc(S(=O)(=O)Nc3ncccn3)cc2)c1 | -9 | 6 | 0 | 5 | 2 | x
COCC(=O)N1CCN(C(=O)C(=O)c2cccc(C(F)(F)F)c2)CC1 | x | -2 | x | x | x | x
O=C(Nc1ccc(F)cc1)c1nc2c(nnn2Cc2cccc3ccccc23)c(=O)[nH]1 | 0 | 22 | 33* | 4 | 2 | 20
COC(=O)[C@]12C[C@H](CC(=O)N3CCCC3)C(=O)N(Cc3ccco3)C1=C[C@H](C(C)C)O[C@@H]2C1CC1 | x | -1 | x | x | x | x
COCCCn1c2nc3ccccc3nc2c2c(=O)n(Cc3ccc(Cl)cc3)cnc21 | -2 | -2 | 3 | 3 | 4 | x
O=C1CC(/C=C/c2ccc(Cl)cc2)=Nc2ccccc2N1 | -5 | 5 | 33* | 1 | 1 | 7
CCOc1ccc(S(=O)(=O)N(CC(=O)N/N=C/c2ccc(-c3ccc([N+](=O)[O-])cc3)o2)c2ccccc2)cc1 | 49 | 33 | 41* | 19 | 6 | 13
COc1ccc(-c2[nH]n(-c3ccc([N+](=O)[O-])cc3)c(=O)c2C=NCc2ccncc2)cc1 | 10 | 21 | 29* | 3 | 0 | 4
COc1cccc(C(=O)n2ccc3ccc(-c4ccc5ccn(Cc6ccccc6)c5c4)cc32)c1 | x | 16 | x | x | x | x
O=C(O)c1cccc(S(=O)(=O)NCc2cccs2)c1 | -7 | 1 | -7 | -1 | 0 | x
CCc1cc(C(=O)Nc2nc(-c3ccccn3)cs2)sc1C | 4 | 9 | 33* | 6 | 2 | 9
Cc1ccc(/C=C2\SC(=S)N(CCCC(=O)Nc3ccc(O)cc3)C2=O)cc1 | 3 | 6 | 0 | 1 | 2 | x
COc1cc(C2C(C#N)=C(N)N(Nc3ccccc3)C3=C2C(=O)CC(C)(C)C3)ccc1OCc1cccc(F)c1 (stereo not drawn) | -10 | 11 | 31* | 0 | 2 | 13
CCNC(=O)N(C)[C@H]1C[C@H]2c3[nH]c4c(-c5cccc(C)c5)cccc4c3CCN2C(=O)[C@H]1[C@H](C)O | x | 8 | x | x | x | x
Cc1ccc(NC(=O)CN2C(=O)S/C(=C\c3cccn3-c3cccc(C(=O)O)c3)C2=O)c(C)c1 | 84* | x | 40* | 48 | 71* | 5
Cn1c(NC(=O)C2CC2)cc(=O)n(C)c1=O | -7 | 1 | 2 | 0 | -3 | x
COc1ccccc1Cc1c(-c2ccco2)nc2cc(C)c(Br)c(C)n12 | x | 31 | 60* | 8 | x | 21
COc1ccc(CN2C(=O)N3Cc4ccc(C)cc4C3CS2(=O)=O)cc1 (stereo not drawn) | x | 1 | x | x | x | x
Cc1cc2cc(CNC(=O)Nc3ccccc3)ccc2[nH]1 | -9 | 11 | 49* | 4 | 1 | -5
CCC1=NN2C(=N)/C(=C/c3c(C)nn(-c4ccccc4)c3Cl)C(=O)N=C2S1 | 1 | 16 | 6 | 0 | -2 | x
Cc1ccc(NC(=O)COc2ccc(/C=C3/SC(=Nc4ccccc4)N(Cc4cccnc4)C3=O)cc2)cc1 | 7 | 6 | 40* | -1 | 0 | 3
O=C1NC[C@H](Cc2ccc(O)cc2)N(C[C@@H]2CCCN2C[C@H](Cc2ccc(O)cc2)N2C[C@H](Cc3ccccc3)N(CC3CCCCC3)C(=O)C2=O)C1=O | x | 6 | 33* | 2 | x | 38
SMILES | Scp-1 inhibitor | rCAG RNA binder | NadD block | LMPTP inh | STEP block | NadD conf
COc1ccc(OC)c(S(=O)(=O)CC(=O)c2cc3ccc(OC)cc3oc2=O)c1 | 12 | x | 36* | 4 | -1 | 27
O=C(CSc1nc2c(cnn2-c2ccccc2)c(=O)[nH]1)c1ccc(Cl)cc1 | -4 | 8 | 37* | -1 | 1 | -3
Cc1ccccc1NC(=S)NC(=O)c1cc(-c2ccccc2)nc2ccccc12 | 3 | 9 | 38* | 2 | 4 | 28
COC(=O)[C@]12C[C@H](CC(=O)N3CCCC3)C(=O)N(CCC3=CCCCC3)C1=C[C@H](C1CCCC1)O[C@@H]2C | x | 7 | x | x | x | x
C=CCN1[C@H](C#N)[C@@H](c2ccc(C#Cc3ccccc3OC)cc2)[C@H]1CO | x | 7 | x | x | x | x
COC(=O)[C@]12C[C@H](CC(=O)NCC34CC5CC(CC(C5)C3)C4)C(=O)N(CCC3=CCCCC3)C1=C[C@H](C(C)C)O[C@@H]2C1CC1 | x | 9 | x | x | x | x
CC(C)n1cc(/C=N\NC(=O)c2cc3c(ccc4ccccc43)o2)c2ccccc21 | -4 | 7 | 33* | -1 | -3 | 2
Cc1cc[n+](CC(=O)c2ccc(NC(=O)c3ccccc3)cc2)c2ccccc12 | 2 | 15 | 37* | 8 | -1 | -16
CCOC(=O)C1=CN2CCC[C@H]2CC1=O | -6 | -1 | 1 | -1 | 0 | x
Cc1ccc(-c2c(C(=O)Nc3ccccc3C)c(C)[nH]c(=S)c2C#N)o1 | -1 | 25 | 31* | 3 | 3 | 3
CCc1nnc(NC(=S)Nc2ccccc2)s1 | -9 | 11 | -3 | -1 | -9 | x
Nc1c(S(=O)(=O)c2ccccc2)c2nc3ccccc3nc2n1/N=C/c1cccc(O)c1 | 2 | 13 | 47* | 5 | -1 | 18
Cc1cc(-c2csc(N)n2)c(C)n1C | 7 | 13 | 75* | 47 | -1 | -8
CCN1/C(=c2/s/c(=C3/C(=O)N(c4ccccc4)N=C3C)n(CC)c2=O)C=Cc2ccccc21 | -2 | -1 | -5 | 0 | 5 | x
C=CCOc1c(/C=N\NC(N)=O)cccc1OC | 5 | -3 | 1 | 0 | -1 | x
CC(=O)c1ccc(NCC(=O)N2CCN(S(=O)(=O)c3ccccc3)CC2)cc1 | -2 | -2 | 0 | 0 | 0 | x
Cc1ccc(Cn2nnc3c(=O)[nH]c(C4CCN(S(=O)(=O)c5ccc(S(=O)(=O)NC6CC6)cc5)CC4)nc32)cc1 | -8 | 15 | 31* | 3 | -2 | 44*
O=C(CSc1nnc2scc(-c3ccccc3)n12)Nc1nsc(-c2ccc(Cl)cc2)n1 | 20 | 3 | 41* | 38 | 14 | 10
